Measurements: ChEMBL document CHEMBL1156985 (Bioorg Med Chem Lett, 2010)

Legend:
Cytochrome P450 3A4 = Cytochrome P450 3A4 (Homo sapiens, UniProt P08684); test: Inhibition of CYP3A4 preincubated for 30 mins; type: ADME
Mus musculus [1] = test: Gastrointestinal toxicity in CRND8 mouse at 30 mg/kg, po after 3 hrs; type: organism-based; design: dose 30 mg/kg, route oral; details: in vivo
[2] = Inhibition of gamma secretase-mediated Abeta40 production by cell based assay
Summary of the method: (§1)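 Cell-based assay measuring secreted Abeta40 and Abeta42. IC50 values are the means of two experiments.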

Mus musculus [3] = test: Inhibition of Abeta40 production in CRND8 mouse brain cortex at 30 mg/kg, po after 3 hrs; type: functional
Summary of the method: (§2)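 CRND8 transgenic mice were given a single oral dose of 30 mg/kg. Abeta40 was measured in plasma and brain cortex at 3 h, or at 6 h, after dosing. Results are expressed as percent inhibition of Abeta40.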

[4] = Inhibition of gamma secretase-mediated Abeta42 production by cell based assay; summary of the method: as §1
Mus musculus [5] = test: Inhibition of Abeta40 production in CRND8 mouse plasma at 30 mg/kg, po after 3 hrs; type: functional; summary of the method: as §2
[6] = AUC in CRND8 mouse; type: ADME, organism-based; design: concentration or dose not given beside the values; details: plasma
[7] = Inhibition of gamma secretase-mediated Abeta40 production
Mus musculus [8] = test: Inhibition of Abeta40 production in CRND8 mouse plasma at 30 mg/kg, po after 6 hrs; type: functional; summary of the method: as §2
Mus musculus [9] = test: Inhibition of Abeta40 production in CRND8 mouse brain cortex at 30 mg/kg, po after 6 hrs; type: functional; summary of the method: as §2

Chain of Cytochrome P450 3A4 (P08684 whole entry): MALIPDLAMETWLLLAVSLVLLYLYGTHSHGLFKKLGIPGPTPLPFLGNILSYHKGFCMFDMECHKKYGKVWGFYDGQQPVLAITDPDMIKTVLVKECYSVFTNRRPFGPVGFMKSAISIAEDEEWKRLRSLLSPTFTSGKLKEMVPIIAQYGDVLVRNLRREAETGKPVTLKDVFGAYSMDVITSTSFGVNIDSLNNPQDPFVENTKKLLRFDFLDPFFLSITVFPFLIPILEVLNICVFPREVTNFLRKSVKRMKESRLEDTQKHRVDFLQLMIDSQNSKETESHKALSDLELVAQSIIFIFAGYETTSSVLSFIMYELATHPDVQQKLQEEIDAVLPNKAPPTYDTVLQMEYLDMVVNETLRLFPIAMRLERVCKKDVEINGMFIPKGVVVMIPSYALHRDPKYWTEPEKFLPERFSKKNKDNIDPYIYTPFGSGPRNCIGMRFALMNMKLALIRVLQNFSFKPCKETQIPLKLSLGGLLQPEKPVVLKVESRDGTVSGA

SMILES	IC50 [2] [nM]	IC50 [4] [nM]	IC50 [7] [nM]	other results
O=S(=O)(N[C@@H]1CC[C@@]2(S(=O)(=O)c3ccc(Cl)cc3)c3c(F)ccc(F)c3OC[C@H]2C1)C(F)(F)F	108	46	27.1	IC50 (Cytochrome P450 3A4): > 30000 nM; Activity (Mus musculus [1]): Non-toxic; inhibition in vivo at 30 mg/kg (Mus musculus [3]): 42%; inhibition in vivo at 30 mg/kg (Mus musculus [5]): 90%; AUC [6]: 5050 ng·h/mL
O=S(=O)(N[C@@H]1CC[C@@]2(S(=O)(=O)c3ccc(Cl)cc3)c3c(F)ccc(F)c3OC[C@H]2C1)C1CC1	9.3	4.3	8.4	IC50 (Cytochrome P450 3A4): > 30000 nM; inhibition in vivo at 30 mg/kg (Mus musculus [8]): 80%; inhibition in vivo at 30 mg/kg (Mus musculus [9]): 58%; AUC [6]: 1910 ng·h/mL
O=S(=O)(N[C@@H]1CC[C@@]2(S(=O)(=O)c3ccc(Cl)cc3)c3c(F)ccc(F)c3OC[C@H]2C1)c1ccccn1	68	26	7.6	inhibition in vivo at 30 mg/kg (Mus musculus [5]): 19%
CCC1(S(=O)(=O)c2ccc(Cl)cc2)CC(CO)Oc2c(F)ccc(F)c21 (mixture of isomers)			620	
O=C1CCC2(S(=O)(=O)c3ccc(Cl)cc3)c3c(F)ccc(F)c3OCC2C1 (racemic)	17	12	13	IC50 (Cytochrome P450 3A4): 1200 nM; inhibition in vivo at 30 mg/kg (Mus musculus [5]): 19%; AUC [6]: 60 ng·h/mL
O=S(=O)(c1ccc(Cl)cc1)C12CCC(O)CC1COc1c(F)ccc(F)c12 (racemic)	25	18	28	inhibition in vivo at 30 mg/kg (Mus musculus [3]): 55%; inhibition in vivo at 30 mg/kg (Mus musculus [5]): 44%; AUC [6]: 164 ng·h/mL
NC1CCC2(S(=O)(=O)c3ccc(Cl)cc3)c3c(F)ccc(F)c3OCC2C1 (racemic)			1700	
CC(=O)NC1CCC2(S(=O)(=O)c3ccc(Cl)cc3)c3c(F)ccc(F)c3OCC2C1 (racemic)	145	107	107	AUC [6]: 1720 ng·h/mL
CC1(S(=O)(=O)c2ccc(Cl)cc2)CCOc2c(F)ccc(F)c21 (racemic)			808	
CCC1(S(=O)(=O)c2ccc(Cl)cc2)CCOc2c(F)ccc(F)c21 (racemic)			72	
O=S(=O)(c1ccc(Cl)cc1)C1CCOc2c(F)ccc(F)c21 (racemic)			1600	
C[C@H]1COc2c(F)ccc(F)c2[C@@]1(C)S(=O)(=O)c1ccc(Cl)cc1 (relative stereo)			110	
CC[C@@H]1C[C@](CC)(S(=O)(=O)c2ccc(Cl)cc2)c2c(F)ccc(F)c2O1 (relative stereo)			830	
O=S(=O)(c1ccc(Cl)cc1)[C@H]1c2c(F)ccc(F)c2OC[C@@H]1CO (relative stereo)			510	
C[C@H]1COc2c(F)ccc(F)c2[C@@H]1S(=O)(=O)c1ccc(Cl)cc1 (relative stereo)			64	
COC[C@H]1COc2c(F)ccc(F)c2[C@@]1(C)S(=O)(=O)c1ccc(Cl)cc1 (relative stereo)			270	
C[C@@H]1C[C@](C)(S(=O)(=O)c2ccc(Cl)cc2)c2c(F)ccc(F)c2O1 (relative stereo)			1200	
